# Laboratory results reported in ChEMBL document CHEMBL3774376, “Synthesis, and anticonvulsant activity of new amides derived from 3-methyl- or 3-ethyl-3-methyl-2,5-dioxo-pyrrolidin-1-yl-acetic acids” (Bioorg Med Chem, 2016).
# The source made the active and inactive calls. The calls are words filed in the database; no cut-off is given here.
# Assays:
# [1] = tested on: Mus musculus; assay: Neurotoxicity in CD1 albino mouse assessed as acute motor impairment at 100 to 300 mg/kg, ip after 0.5 hrs by rotarod test; type: toxicity, organism-based; details: in vivo
# In short: (§1)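 Male CD-1 mice given 30, 100 or 300 mg/kg ip in 0.5% methylcellulose, tested at 0.5 and 4 h. Motor impairment was scored as failure to keep balance for at least 1 min on a rod rotating at 10 rpm. Minimum dose causing impairment reported.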
# [2] = tested on: Mus musculus; assay: Neurotoxicity in CD1 albino mouse assessed as acute motor impairment at 300 mg/kg, ip after 4 hrs by rotarod test; type: toxicity, organism-based; details: in vivo; in short: as §1
# [3] = tested on: Mus musculus; assay: Anticonvulsant activity in CD1 albino mouse assessed as protection against maximal electroshock-induced seizures at 100 to 300 mg/kg, ip after 0.5 hrs; type: functional; details: read-out: MED
# [4] = tested on: Mus musculus; assay: Anticonvulsant activity in CD1 albino mouse assessed as protection against maximal electroshock-induced seizures at 300 mg/kg, ip after 4 hrs; type: functional, organism-based
# [5] = tested on: Mus musculus; assay: Anticonvulsant activity in CD1 albino mouse assessed as protection against subcutaneous pentylenetetrazole-induced seizures at 100 to 300 mg/kg, ip after 0.5 hrs; type: functional; details: CD1, 0.5 h, read-out: MED
# In short: (§2)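 Male CD-1 mice (16-26 g), compounds ip in 0.5% methylcellulose/water at 30, 100 or 300 mg/kg, 3-4 per group. At 0.5 or 4 h, pentylenetetrazole 85 mg/kg was injected sc. Protection was absence of clonic convulsions (at least 5 s) over a 30 min observation. Minimum active dose recorded.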
# [6] = tested on: Mus musculus; assay: Anticonvulsant activity in CD1 albino mouse assessed as protection against subcutaneous pentylenetetrazole-induced seizures at 300 mg/kg, ip after 4 hrs; type: functional, organism-based; in short: as §2
# [7] = tested on: Mus musculus; assay: Neurotoxicity in CD1 albino mouse assessed as acute motor impairment at 300 mg/kg, ip measured after 0.5 hrs by rotarod test; type: toxicity, organism-based; details: in vivo; in short: as §1
# [8] = tested on: Mus musculus; assay: Anticonvulsant activity in ip dosed CD1 albino mouse assessed as time to peak effect; type: functional
# In short: (§3)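 Quantitation in male CD-1 mice dosed ip at the previously estimated time of peak effect. Seizures were induced by MES or by sc pentylenetetrazole 85 mg/kg; rotarod at 10 rpm assessed motor impairment. Groups of six, at least three doses giving 10-90% effect.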
# [9] = tested on: Mus musculus; assay: Anticonvulsant activity in ip dosed CD1 albino mouse assessed as time to peak effect by 6Hz psychomotor seizure test; type: functional
# In short: (§4)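 6-Hz corneal stimulation at 32 mA (6 Hz, 3 s) in male CD-1 mice dosed ip. Groups of six received several doses until at least three points fell between 10 and 90% protection. […] PI = TD50/ED50 (rotarod).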
# [10] = tested on: Mus musculus; assay: Anticonvulsant activity in CD1 albino mouse assessed as protection against maximal electroshock-induced seizures at 300 mg/kg, ip after 0.5 hrs; type: functional, organism-based
# [11] = tested on: Mus musculus; assay: Anticonvulsant activity in CD1 albino mouse assessed as protection against subcutaneous pentylenetetrazole-induced seizures at 300 mg/kg, ip after 0.5 hrs; type: functional, organism-based; in short: as §2
# [12] = tested on: Mus musculus; assay: Neurotoxicity in CD1 albino mouse assessed as acute motor impairment at 100 to 300 mg/kg, ip after 4 hrs by rotarod test; type: toxicity, organism-based; details: in vivo; in short: as §1
# [13] = tested on: Mus musculus; assay: Anticonvulsant activity in CD1 albino mouse assessed as protection against maximal electroshock-induced seizures at 100 to 300 mg/kg, ip after 4 hrs; type: functional; details: read-out: MED
# [14] = Neurotoxicity in ip dosed CD1 albino mouse assessed as acute motor impairment by rotarod test; type: toxicity, organism-based; details: in vivo; in short: as §3
# [15] = tested on: Mus musculus; assay: Anticonvulsant activity in ip dosed CD1 albino mouse assessed as protection against 32 mA-current- for 3 secs induced seizure by 6Hz psychomotor seizure test; type: functional; in short: as §4
# [16] = species on record: Mus musculus; assay: Protection index, ratio of TD50 for CD1 albino mouse to ED50 for protection against 32 mA-current- for 3 secs induced seizure in CD1 albino mouse by 6Hz psychomotor seizure test; in short: as §4
# [17] = tested on: Mus musculus; assay: Anticonvulsant activity in CD1 mouse assessed as protection against 32 mA-current- for 3 secs induced seizure at 100 mg/kg, ip after 0.5 hrs by 6Hz psychomotor seizure test; type: functional
# In short: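 Male CD-1 mice given 100 mg/kg ip in 0.5% methylcellulose, four per time point. Corneal stimulation at 32 mA, 0.2 ms monopolar rectangular pulses at 6 Hz for 3 s, from a constant-current device. A mouse was protected if it resumed normal exploratory behavior within 10 s. Reported as number protected over number tested.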
# [18] = species on record: Mus musculus; assay: Protection index, ratio of TD50 for CD1 albino mouse to ED50 for protection against maximal electroshock-induced seizures in CD1 albino mouse; in short: as §3
# [19] = tested on: Mus musculus; assay: Anticonvulsant activity in ip dosed CD1 albino mouse assessed as protection against maximal electroshock-induced seizures; type: functional
# [20] = tested on: Mus musculus; assay: Local anesthetic activity in CD1 albino mouse assessed prolongation of time reaction at 2 % concentration after 20 secs by tail immersion test relative to vehicle control; type: functional
# In short: (§5)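 Compound at 1 or 2% in 0.5% methylcellulose, injected sc (0.2 ml) about 1 cm from the tail root of male CD-1 mice. After 15 min, the distal 3 cm of the tail was immersed in 50 ± 0.5 °C water and withdrawal time measured, cut off at 20 s. n=8; mean ± SEM; % prolongation relative to vehicle.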
# [21] = tested on: Mus musculus; assay: Local anesthetic activity in CD1 albino mouse assessed prolongation of time reaction at 1 % concentration after 20 secs by tail immersion test relative to vehicle control; type: functional; in short: as §5
# [22] = tested on: Mus musculus; assay: Anticonvulsant activity in CD1 albino mouse assessed as protection against subcutaneous pentylenetetrazole-induced seizures at 100 to 300 mg/kg, ip after 4 hrs; type: functional; details: CD1, 4 h, read-out: MED; in short: as §2
# [23] = tested on: Mus musculus; assay: Anticonvulsant activity in ip dosed CD1 albino mouse assessed as protection against subcutaneous pentylenetetrazole-induced seizures; type: functional; in short: as §3
# [24] = tested on: Mus musculus; assay: Protection index, ratio of TD50 for CD1 albino mouse to ED50 for protection against subcutaneous pentylenetetrazole-induced seizures in CD1 albino mouse; in short: as §3
SMILES,MTC [1] [mg/kg],Activity [2],minimal effective dose [3] [mg/kg],Activity [4],minimal effective dose [5] [mg/kg],Activity [6],Activity [7],Activity [10],Activity [11],also measured
Cc1cccc(N2CCN(C(=O)CN3C(=O)CC(C)C3=O)CC2)c1 (stereo not given),300,Non-toxic,300,inactive,100,inactive,,,,
CCCC(CCC)C(=O)O [VALPROIC ACID],,Non-toxic,300,inactive,300,inactive,Non-toxic,,,Time [8]: 0.5 h; Time [9]: 0.5 h
CCC1(C)CC(=O)N(CC(=O)N2CCN(c3cccc(Cl)c3)CC2)C1=O (stereo not given),,Non-toxic,,inactive,,inactive,Non-toxic,inactive,inactive,
CC1CC(=O)N(CC(=O)N2CCN(c3cccc(C(F)(F)F)c3)CC2)C1=O (stereo not given),300,,100,,300,inactive,,,,MTC [12]: 300 mg/kg; minimal effective dose [13]: 100 mg/kg
CCC1(C)CC(=O)N(CC(=O)N2CCN(c3ccc(Cl)cc3)CC2)C1=O (stereo not given),300,Non-toxic,,inactive,100,inactive,,inactive,,TD50 [14]: 196 mg/kg; ED50 [15]: 128 mg/kg; Ratio TD50/ED50 [16]: 1.53; Time [9]: 0.5 h
CCC1(C)CC(=O)N(CC(=O)N2CCN(c3ccccc3Cl)CC2)C1=O (stereo not given),300,Non-toxic,100,inactive,,inactive,,,inactive,Activity [17]: 100%; Time [8]: 0.5 h; TD50 [14]: 132 mg/kg; Ratio TD50/ED50 [18]: 1.08; ED50 [15]: 73.3 mg/kg; Ratio TD50/ED50 [16]: 1.8; Time [9]: 0.5 h; ED50 [19]: 122 mg/kg
CCC1(C)CC(=O)N(CC(=O)N2CCN(c3ccccc3C)CC2)C1=O (stereo not given),300,Non-toxic,100,inactive,100,inactive,,,,
Cc1cccc(C)c1NC(=O)C1CCCCN1C (stereo not given) [MEPIVACAINE],,,,,,,,,,Activity [20]: 116.67%; Activity [21]: 94.63%
CC[C@@H](C(N)=O)N1CCCC1=O,,,,,,,,,,TD50 [14]: > 500 mg/kg; Time [9]: 1 h
CCC1(C)CC(=O)N(CC(=O)N2CCN(c3ccccc3F)CC2)C1=O (stereo not given),,Non-toxic,,inactive,,inactive,Non-toxic,inactive,inactive,
CC1CC(=O)N(CC(=O)N2CCN(c3ccccc3F)CC2)C1=O (stereo not given),300,Non-toxic,300,,,inactive,,,inactive,minimal effective dose [13]: 300 mg/kg
CCC1(C)CC(=O)N(CC(=O)N2CCN(c3cccc(Cl)c3Cl)CC2)C1=O (stereo not given),,Non-toxic,,inactive,,inactive,Non-toxic,inactive,inactive,
Cc1ccccc1N1CCN(C(=O)CN2C(=O)CC(C)C2=O)CC1 (stereo not given),300,Non-toxic,300,inactive,100,inactive,,,,
CC1CC(=O)N(CC(=O)N2CCN(c3ccccc3)CC2)C1=O (stereo not given),300,Non-toxic,300,inactive,300,,,,,minimal effective dose [22]: 300 mg/kg
CCC1(C)CC(=O)N(CC(=O)N2CCN(c3cccc(C)c3)CC2)C1=O (stereo not given),,Non-toxic,,inactive,,inactive,Non-toxic,inactive,inactive,
CCC1(C)CC(=O)N(CC(=O)N2CCN(c3ccc(Cl)c(Cl)c3)CC2)C1=O (stereo not given),,Non-toxic,,inactive,,inactive,Non-toxic,inactive,inactive,
CC1CC(=O)N(CC(=O)N2CCN(c3cccc(Cl)c3Cl)CC2)C1=O (stereo not given),,Non-toxic,,inactive,100,,Non-toxic,inactive,,Time [8]: 1 h; ED50 [23]: 74.7 mg/kg; TD50 [14]: 343 mg/kg; Ratio TD50/ED50 [24]: 4.6; minimal effective dose [22]: 100 mg/kg
CCC1(C)CC(=O)N(CC(=O)N2CCN(c3ccccc3)CC2)C1=O (stereo not given),,Non-toxic,,inactive,,inactive,Non-toxic,inactive,inactive,
CCC1(C)CC(=O)NC1=O (stereo not given) [ETHOSUXIMIDE],,Non-toxic,,inactive,100,,Non-toxic,inactive,,Time [8]: 0.25 h; minimal effective dose [22]: 300 mg/kg
